Screens deposited in PubChem BioAssay by several laboratories.
In the library only some 2.8% were active in any assay of this set; here they are far more common.
EP2 modulator: modulates human prostaglandin E2 receptor EP2 signaling | induction, % at 25 µM | EP2-expressing cells, cAMP HTRF FRET, PGE2 co-stimulation | 260,000 tested, 0.83% active | P43116 | AID 940;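 active = compounds whose cAMP rise, as percent of the full-agonist control response, exceeds 60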;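 note: rat C6 glioma line stably carrying human EP2 under a CMV promoter; the protocol text gives 20 µM as final concentration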
NPY-Y1 PAM-ag: human NPY-Y1 potentiation or agonism, primary screen; P25929; NPY-Y1 expressing cells, potentiator/agonist activation; activation, % at 3.6 µM; 220,000 tested, 0.37% active; AID 1304; in the data active = activation above about 33%, passing the limit was not always enough;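 note: cells stimulated with NPY at EC10 then isoproterenol at EC100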
NPY Y1 blocker: blocks the human neuropeptide Y Y1 receptor; inhibition, % at 3.6 µM; AID 1040; HEK293-CNG Y1 cells, membrane potential fluorescence; NPY at EC95, then isoproterenol; 200,000 tested, 1% active; P25929;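 active = inhibition above the campaign mean inhibition of all tested compounds plus 3 SD, cut at about 20% in these data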
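Assay system: HEK293 Y1/CNG channel cell line; Doses: single compound dose of 3.6 µM, 0.4% DMSO; Timing: dye 3 h, compound 60 min room temperature, stimulation 45 min; Technique: Membrane-potential fluorescent dye readout; Measure: % inhibition of NPY effect.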
NPY-Y2 PAM-ag: potentiates or activates human NPY-Y2 receptor. activation, % at 3.6 µM. 220,000 tested, 0.45% active. cells expressing NPY-Y2, potentiator/agonist read-out. P49146. AID 1359; in the data active = activation above about 27%;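 note: cells stimulated with NPY near EC25 plus isoproterenol at EC100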
Target sequence (P49146 whole entry, looked up): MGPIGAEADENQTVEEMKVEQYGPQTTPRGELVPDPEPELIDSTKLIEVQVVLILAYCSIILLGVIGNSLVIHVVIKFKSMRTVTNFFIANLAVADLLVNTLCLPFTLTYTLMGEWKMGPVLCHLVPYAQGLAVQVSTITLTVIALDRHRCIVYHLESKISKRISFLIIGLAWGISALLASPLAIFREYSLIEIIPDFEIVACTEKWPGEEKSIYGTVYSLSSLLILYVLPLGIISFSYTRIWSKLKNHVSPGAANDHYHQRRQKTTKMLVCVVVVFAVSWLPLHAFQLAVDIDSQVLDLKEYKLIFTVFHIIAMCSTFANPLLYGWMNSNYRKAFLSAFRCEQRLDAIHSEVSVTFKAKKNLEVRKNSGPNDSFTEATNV
NPY Y2 blocker: NPY-Y2 (human) receptor antagonism | NPY-Y2 expressing cells, antagonist mode | 140,000 tested, 0.99% active | P49146 | inhibition, % at 2.7 µM; in the data active = inhibition above about 17%
EP2 antag: inhibitors of human EP2 prostaglandin E2 receptor; AID 1422; inhibition, % at 25 µM; 260,000 tested, 0.52% active; C6 glioma cells expressing human EP2, cAMP TR-FRET; cells stimulated with saturating PGE2;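 active = percent inhibition above 40 after rounding to a whole number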;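 note: rat C6 glioma host cells with rolipram phosphodiesterase inhibitor present; the protocol text gives 20 µM as final concentration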
Numbers stand for hits; n = inactive; x = no result shown; ! = repeats disagree.

SMILES	EP2 modulator	NPY-Y1 PAM-ag	NPY Y1 blocker	NPY-Y2 PAM-ag	NPY Y2 blocker	EP2 antag
C[C@@]12CC[C@@H]3[C@H](CCC4=CC(=O)CC[C@]43C)[C@H]1CC[C@H]2C(=O)COS(=O)(=O)c1ccc(Br)cc1	n	x	x	x	x	44
COc1cc(C=O)ccc1OCc1ccccc1Br	65	n	n	n	n	n
C[C@@H]1C[C@H](C)CN(S(=O)(=O)c2cc(Cl)c(Oc3ccc([N+](=O)[O-])cc3Cl)c(Cl)c2)C1	n	x	x	x	x	44
COc1ccc(C(=O)N/C(=C/c2cccnc2)C(=O)Nc2cccc3ccccc23)cc1OC	n	x	x	x	x	n
CC(=O)NC(NC(=S)Nc1ccc(N=Nc2ccccc2)cc1)C(Cl)(Cl)Cl (configuration not stated)	n	45.6	n	n	n	n
N#CCCNc1nncs1	n	x	x	x	x	n
COc1ccc(C2=NN(CC(=O)NC(C)(C)C)C(=O)c3cc4sccc4n3C2)cc1	n	x	x	x	x	x
N=c1n(Cc2ccccc2)c2ccccc2n1CC(O)COc1ccc(Cl)cc1Cl (configuration not stated)	n	n	n	n	x	n
CC1(C)SC(=S)N(/N=C/c2ccc(O)cc2)C1N(O)C(=O)Nc1ccc([N+](=O)[O-])cc1 (configuration not stated)	n	n	n	33	n	n
Nc1[nH]c(=S)[nH]c(=O)c1N=Nc1c(Br)cc(S(N)(=O)=O)cc1Br	n	x	x	x	x	51
CCOC(=O)C1(CC2CCCCO2)CCN(Cc2nc3ccccc3[nH]2)CC1 (configuration not stated)	n	n	n	n	x	n
Cc1nc2c(C)cccc2c2c1CCN2c1ccccc1F	n	n	x	n	x	n
COc1ccc(CNC(=O)C2CC(c3cc(C(F)(F)F)cc(C(F)(F)F)c3)=NO2)cc1 (configuration not stated)	n	x	x	x	x	n
CC(C)(CO)NCC(O)COc1ccc2c(c1)CCC2 (configuration not stated)	n	101	n	88	n	n
COCCCNCc1cc2c(-c3cccc(F)c3)nn(-c3ccccc3)c2[nH]c1=O	n	x	x	x	x	n
Cc1ccc(-c2nnn(CC(=O)N(c3ccccc3)C(C(=O)NC3CCCC3)c3ccc(C)o3)n2)o1 (configuration not stated)	n	x	x	x	x	n
CC1=C/C(=N\OS(=O)(=O)c2ccccc2)C(C)=CC1=O	n	54	n	57	n	133
Cc1cc(C)cc(NC(=O)CSc2nccc(=O)[nH]2)c1	n	x	x	x	x	n
COC(=O)CNC(c1ccccc1)c1cc(C)ccc1NC(=O)CNC(=O)OCc1ccccc1 (configuration not stated)	n	n	29	n	38	n
COCCCn1c(=S)[nH]c2sc3c(c2c1=O)CCCS3	n	n	n	n	x	45
O=C1OC(c2ccccc2)/C(=C(/O)c2ccc(Cl)cc2)C1=O (configuration not stated)	n	n	n	n	n	n
C#CC(=O)N(c1cc(OC)ccc1OC)C(C(=O)NC1CCCC1)c1cccs1 (configuration not stated)	n	n	n	n	n	n
O=C(Nc1nnc(-c2ccco2)s1)c1ccccc1	n	n	n	n	n	46.2
O=C(c1cccc(Cl)c1)N1N=C(C(F)(F)F)CC1(O)C1CCCCC1 (configuration not stated)	85	x	x	x	x	n
CSc1nc2ccccc2n1Cc1c(Cl)cccc1Cl	65	n	n	n	n	n
SMILES	EP2 modulator	NPY-Y1 PAM-ag	NPY Y1 blocker	NPY-Y2 PAM-ag	NPY Y2 blocker	EP2 antag
CCCC1c2cccn2CCN1C(=O)c1nc(-c2ccc(F)cc2)oc1C (configuration not stated)	n	x	x	x	x	n
CS(=O)(=O)N1CCCc2cc(C(O)CN3CCc4ccccc4C3)ccc21 (configuration not stated)	n	x	x	x	x	n
NNC(=O)Cn1cnc(-c2ccc(F)cc2)c1	n	x	x	x	x	n
Cc1nn(-c2ccc(Cl)cc2)c(=O)c2ccccc12	n	n	n	n	x	n
CCOC(=O)c1sc(NC(=O)c2cccs2)c(C#N)c1C	n	x	x	x	x	n
Cc1cccc(N2CCN(CC(O)c3ccc4c(c3)OCCCO4)CC2)c1C (configuration not stated)	n	x	x	x	x	n
O=C(CCCOc1ccccc1)Nc1ccncc1	n	n	n	n	n	n
Cc1cc(C)c2nc(N3CCCCC3)c(C#N)cc2c1	62.5	x	x	x	x	n
